From paper PMC8223195 (Molecular Diversity, 2021)

What was measured:
[1] = tested on: Z-138 (non-Hodgkin lymphoma); assay: IncuCyte real-time proliferation assay, Z-138; assay type: cell-based; conditions: Z-138, 72 h
[2] = tested on: Capan-1 (pancreatic adenocarcinoma); assay: IncuCyte real-time proliferation assay, Capan-1; assay type: cell-based
[3] = tested on: LN-229 (glioblastoma); assay: IncuCyte real-time proliferation assay, LN-229; assay type: cell-based; conditions: LN-229, 72 h
[4] = tested on: K-562 (chronic myeloid leukemia); assay: IncuCyte real-time proliferation assay, K-562; assay type: cell-based
[5] = tested on: HEL 299 cells
[6] = tested on: HL-60 (acute myeloid leukemia); assay: IncuCyte real-time proliferation assay, HL-60; assay type: cell-based; conditions: HL-60, 72 h
[7] = tested on: hCoV-229E; assay type: cell-based, human corona virus 229E; conditions: for EC50: (*) mean of three independent experiments ± SEM
[8] = tested on: DND-41 (acute lymphoblastic leukemia); assay: IncuCyte real-time proliferation assay, DND-41; assay type: cell-based
[9] = tested on: HCT-116 (colorectal carcinoma); assay: IncuCyte real-time proliferation assay, HCT-116; assay type: cell-based; conditions: HCT-116, 72 h
[10] = tested on: NCI-H460 (lung carcinoma); assay: IncuCyte real-time proliferation assay, NCI-H460; assay type: cell-based; conditions: NCI-H460, 72 h
[11] = tested on: peripheral blood mononuclear cells (PBMCs); assay: In vitro apoptosis induction assay in PBMC; assay type: cell-based; conditions: 72 h
Summary of the method: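 Counter-screen on normal PBMCs from two healthy donors. Cells were exposed to graded test-compound concentrations with Caspase-3/7 Green Reagent added. Activated intracellular caspase-3/7 cleaves the reagent at its DEVD motif, marking apoptotic cells. Propidium iodide staining separated dead from live cells. Read-out: numbers of apoptotic and dead cells.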

[12] = tested on: alpha-tubulin in HEp-2 cells; assay: Tubulin immune fluorescence staining in HEp-2 cells; assay type: cell-based, human; conditions: HEp-2 cells treated for 3 h
[13] = * mean of two independent experiments ± SEM
[14] = Capan-1, 72 h, * mean of two independent experiments ± SEM
[15] = K-562, 72 h, * mean of two independent experiments ± SEM
[16] = DND-41, 72 h, * mean of two independent experiments ± SEM

Compound	IC50 [1, 13]	IC50 [2, 14]	IC50 [3, 13]	IC50 [4, 15]	CC50 [5]	IC50 [6, 13]	EC50 [7]	IC50 [8, 16]	IC50 [9, 13]	IC50 [10, 13]	also measured
Cc1cc(C)n(-c2nnc3n2NC(c2ccc(Cl)cc2)C(C(=O)c2ccc(Br)cc2)S3)n1 (racemic) [5 g, ( ±)-(4-Bromophenyl)(6-(4-chlorophenyl)-3-(3,5-dimethyl-1H-pyrazol-1-yl)-6,7-dihydro-5H-triazolo[3,4-b][1,3,4]thiadiazin-7-yl)methanone]	> 100 µM	> 100 µM	> 100 µM	> 100 µM	> 100 µM	> 100 µM	> 100 µM	> 100 µM	> 100 µM	> 100 µM	–
Cc1cc(C)n(-c2nnc3n2NC(c2ccc([N+](=O)[O-])cc2)C(C(=O)c2ccc([N+](=O)[O-])cc2)S3)n1 (racemic) [Compound 5c, ( ±)-(3-(3,5-Dimethyl-1H-pyrazol-1-yl)-6-(4-nitrophenyl)-6,7-dihydro-5H-[1,2,4]triazolo[3,4-b][1,3,4]thiadiazin-7-yl)(4-nitrophenyl)methanone]	> 100 µM	> 100 µM	> 100 µM	> 100 µM	> 100 µM	> 100 µM	24.4 µM	> 100 µM	> 100 µM	> 100 µM	–
Cc1cc(C)n(-c2nnc3n2NC(c2cccs2)C(C(=O)c2ccc([N+](=O)[O-])cc2)S3)n1 (racemic) [5 s, ( ±)-(3-(3,5-Dimethyl-1H-pyrazol-1-yl)-6-(thiophen-2-yl)-6,7-dihydro-5H-[1,2,4]triazolo[3,4-b][1,3,4]thiadiazin-7-yl)(4-nitrophenyl)methanone]	> 100 µM	> 100 µM	> 100 µM	> 100 µM	> 100 µM	> 100 µM	> 100 µM	> 100 µM	> 100 µM	> 100 µM	–
Cc1ccc(C(=O)C2Sc3nnc(-n4nc(C)cc4C)n3NC2c2ccccc2Br)cc1 (racemic) [Compound 5f, ( ±)-(6-(2-Bromophenyl)-3-(3,5-dimethyl-1H-pyrazol-1-yl)-6,7-dihydro-5H-[1,2,4]triazolo[3,4-b][1,3,4]thiadiazin-7-yl)(p-tolyl)methanone]	> 100 µM	> 100 µM	> 100 µM	> 100 µM	> 100 µM	> 100 µM	3.2 ± 1.8 µM	> 100 µM	> 100 µM	> 100 µM	selectivity index [7]: favorable selectivity indexes
COc1ccc(C2=C(C(=O)c3ccc([N+](=O)[O-])cc3)Sc3nnc(-n4nc(C)cc4C)n3N2)c(OC)c1 [Compound 5p, ( ±)-(6-(2,4-dimethoxyphenyl)-3-(3,5-dimethyl-1H-pyrazol-1-yl)-5H-[1,2,4]triazolo[3,4-b][1,3,4]thiadiazin-7-yl)(4-nitrophenyl)methanone]	> 100 µM	> 100 µM	> 100 µM	> 100 µM	> 100 µM	> 100 µM	> 100 µM	> 100 µM	> 100 µM	> 100 µM	–
Cc1ccc(C(=O)C2Sc3nnc(-n4nc(C)cc4C)n3NC2c2ccc(C)cc2)cc1 (racemic) [Compound 5b, ( ±)-(3-(3,5-Dimethyl-1H-pyrazol-1-yl)-6-(p-tolyl)-6,7-dihydro-5H-[1,2,4]triazolo[3,4-b][1,3,4]thiadiazin-7-yl)(p-tolyl)methanone]	48.4 µM	57.5 µM	47.1 µM	10.4 µM	81.5 µM	50.9 µM	4.7 ± 0.5 µM	39.3 µM	67.8 µM	> 100 µM	selectivity index [7]: favorable selectivity indexes
COc1cc(C2Nn3c(nnc3-n3nc(C)cc3C)SC2C(=O)c2ccccc2)cc(OC)c1OC (racemic) [5 m, ( ±)-(3-(3,5-Dimethyl-1H-pyrazol-1-yl)-6-(3,4,5-trimethoxyphenyl)-6,7-dihydro-5H-[1,2,4]triazole [3,4-b][1,3,4]thiadiazin-7-yl)(phenyl)methanone]	> 100 µM	> 100 µM	> 100 µM	> 100 µM	> 100 µM	> 100 µM	95.7 µM	> 100 µM	> 100 µM	> 100 µM	–
Cc1cc(C)n(-c2nnc3n2NC(c2ccco2)C(C(=O)c2ccc([N+](=O)[O-])cc2)S3)n1 (racemic) [Compound 5t, ( ±)-(3-(3,5-Dimethyl-1H-pyrazol-1-yl)-6-(furan-2-yl)-6,7-dihydro-5H-[1,2,4]triazolo[3,4-b][1,3,4]thiadiazin-7-yl)(4-nitrophenyl)methanone]	49.5 µM	> 100 µM	62.7 µM	79.3 µM	> 100 µM	74.5 µM	> 100 µM	> 100 µM	> 100 µM	> 100 µM	–
Cc1ccc(C(=O)C2Sc3nnc(-n4nc(C)cc4C)n3NC2c2cc(F)c(F)c(F)c2)cc1 (racemic) [Compound 5j, ( ±)-(3-(3,5-Dimethyl-1H-pyrazol-1-yl)-6-(3,4,5-trifluorophenyl)-6,7-dihydro-5H-[1,2,4]triazole [3,4-b][1,3,4]thiadiazin-7-yl)(p-tolyl)methanone]	1.9 ± 0.03 µM	2.3 ± 0.2 µM	2.7 ± 0.2 µM	3.4 ± 0.2 µM	23.8 µM	13 ± 2.8 µM	> 100 µM	2.4 ± 0.4 µM	2.5 ± 0.09 µM	56 µM	viability of normal PBMCs ([11]; PBMC from two healthy donors, 100 to 0.16 µM): did not inhibit the viability; number of apoptotic and dead cells ([11]; PBMC, 100 µM, caspase-3/7 and PI): small increase in the number of apoptotic and dead cells; polymerization of tubulin [12]: inhibit the polymerization of tubulin in a dose-dependent manner
Cc1cc(C)n(-c2nnc3n2NC(c2cc(F)c(F)c(F)c2)C(C(=O)c2ccccc2)S3)n1 (racemic) [5 k, ( ±)-(3-(3,5-Dimethyl-1H-pyrazol-1-yl)-6-(3,4,5-trifluorophenyl)-6,7-dihydro-5H-[1,2,4]triazole [3,4-b][1,3,4]thiadiazin-7-yl)(phenyl)methanone]	> 100 µM	> 100 µM	> 100 µM	> 100 µM	> 100 µM	> 100 µM	> 100 µM	> 100 µM	> 100 µM	> 100 µM	–
COc1ccc(C(=O)C2Sc3nnc(-n4nc(C)cc4C)n3NC2c2ccccc2Cl)cc1 (racemic) [Compound 5n, ( ±)-(6-(2-Chlorophenyl)-3-(3,5-dimethyl-1H-pyrazol-1-yl)-6,7-dihydro-5H-[1,2,4]triazolo[3,4-b][1,3,4]thiadiazin-7-yl)(4-methoxyphenyl)methanone]	53.9 µM	63.1 µM	68.3 µM	53.2 µM	> 100 µM	71.2 µM	> 100 µM	91.7 µM	> 100 µM	> 100 µM	–
Cc1ccc(C(=O)C2Sc3nnc(-n4nc(C)cc4C)n3NC2c2ccco2)cc1 (racemic) [Compound 5r, ( ±)-(3-(3,5-Dimethyl-1H-pyrazol-1-yl)-6-(furan-2-yl)-6,7-dihydro-5H-[1,2,4]triazolo[3,4-b] [1,3,4]thiadiazin-7-yl)(p-tolyl)methanone]	50.2 µM	54.3 µM	43.9 µM	23.5 µM	> 100 µM	54 µM	> 100 µM	70.2 µM	69 µM	47 µM	–
CN[C@@H]1C[C@H]2O[C@@](C)([C@@H]1OC)n1c3ccccc3c3c4c(c5c6ccccc6n2c5c31)C(=O)NC4 [STS, staurosporine, reference compound]	–	–	–	–	–	–	–	–	–	–	IC50 ([2]; Homo sapiens, CAPAN-1, 72 h): 0.0007 ± 0.0002 µM; IC50 ([3]; Homo sapiens): 0.0229 ± 0.0021 µM
CC(=O)O[C@@]12CO[C@@H]1C[C@H](O)[C@@]1(C)C(=O)[C@H](O)C3=C(C)[C@@H](OC(=O)[C@H](O)[C@@H](NC(=O)OC(C)(C)C)c4ccccc4)C[C@@](O)([C@@H](OC(=O)c4ccccc4)[C@H]21)C3(C)C [Docetaxel, reference compound]	–	–	–	–	–	–	–	–	–	–	IC50 ([1]; Homo sapiens): 0.0011 ± 0.0008 µM; IC50 ([2]; Homo sapiens, CAPAN-1, 72 h): 0.0042 ± 0.0021 µM; IC50 ([3]; Homo sapiens): 0.0087 ± 0.0004 µM; IC50 ([4]; Homo sapiens, K562, 72 h): 0.0037 ± 0.0003 µM; IC50 ([6]; Homo sapiens): 0.0023 ± 0.0003 µM; IC50 ([8]; DND41, 72 h): 0.0033 ± 0.0014 µM; IC50 ([9]; Homo sapiens): 0.0009 ± 0.0008 µM; IC50 ([10]; Homo sapiens): 0.0038 ± 0.0029 µM
Cc1cc(C)n(-c2nnc3n2NC(c2ccccc2Br)C(C(=O)c2ccc(F)cc2)S3)n1 (racemic) [Compound 5e, ( ±)-(6-(2-Bromophenyl)-3-(3,5-dimethyl-1H-pyrazol-1-yl)-6,7-dihydro-5H-[1,2,4]triazolo[3,4-b][1,3,4]thiadiazin-7-yl)(4-fluorophenyl)methanone]	> 100 µM	> 100 µM	> 100 µM	> 100 µM	> 100 µM	> 100 µM	> 100 µM	> 100 µM	> 100 µM	> 100 µM	–
